A selection: hits, their analogues and other compounds. The true share with any hit is near 2.5%.
SIAE inh: human SIAE inhibition, primary screen; actives 0.69% (n = 370,000); Q9HAT2; inhibition, % at 9.66 µM; SIAE FP-Rh probe binding, fluorescence polarization;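 active = inhibition above a cutoff: mean of compounds within the control limits plus 3 SD of those, cut at about 17% in these data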;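 note: 0% = plate median of compound wells and 100% = probe without SIAE protein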
HTRA1 inh: inhibitors of human serine peptidase HTRA1; Q92743; recombinant HTRA1, FP-rhodamine activity-based probe, fluorescence polarization; inhibition, % at 5.96 µM; actives 0.5% (n = 340,000); in the data active = inhibition above about 36%;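 note: 0% = enzyme with DMSO and 100% = wells lacking enzyme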
PRMT1 FP inh: inhibitors of human PRMT1; recombinant PRMT1, activity-based probe fluorescence polarization; actives 1.3% (n = 370,000); Q99873; AID 652257; inhibition, % at 2.79 µM;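 active = inhibition above about 21% made by adding two undisclosed values, limit read from the data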
TCR CD3 inh: human TCR-CD3 binding inhibition; actives 0.37% (n = 360,000); inhibition, % at 9.4 µM; TAMRA-labeled TCR probe fluorescence, biochemical; in the data active = inhibition above about 19%;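 note: recombinant mutant TCR 2C K166C tagged with TAMRA read by polarization; 0% = receptor in buffer alone and 100% = receptor with positive control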
ABHD4 inh: inhibitors of mouse ABHD4; AID 720543; purified mABHD4, FP-Rh probe fluorescence polarization; actives 0.54% (n = 370,000); inhibition, % at 8.92 µM; Q8VD66;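 active = inhibition exceeding the mean over every tested compound plus 3 SD, cut at about 30% in these data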;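 note: 0% = plate median of compound wells and 100% = S159A mutant with DMSO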
Target sequence (Q8VD66 whole entry, looked up): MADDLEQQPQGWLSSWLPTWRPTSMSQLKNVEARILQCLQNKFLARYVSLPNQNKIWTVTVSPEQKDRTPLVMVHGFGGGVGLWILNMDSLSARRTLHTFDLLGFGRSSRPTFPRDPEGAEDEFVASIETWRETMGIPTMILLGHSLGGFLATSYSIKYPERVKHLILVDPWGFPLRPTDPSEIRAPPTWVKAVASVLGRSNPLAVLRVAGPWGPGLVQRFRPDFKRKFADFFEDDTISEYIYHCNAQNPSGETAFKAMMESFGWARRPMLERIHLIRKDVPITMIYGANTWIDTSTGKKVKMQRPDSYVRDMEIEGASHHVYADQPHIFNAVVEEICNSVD
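Material: mouse ABHD4 enzyme, wild type; Benchmarks: S159A mutant high control, sample median low control; Buffer or medium: HEPES pH 7.0, NaCl, Pluronic buffer; Signal: fluorescence polarization; Read-out: percent inhibition of probe binding, normalized to plate controls; Timing: pre-incubation 45 min, probe exposure 60 min, at 25 °C; Dosing: 8.92 µM, single dose.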
SIAE confirm: confirmation of human SIAE inhibitors; AID 1117263; shares compounds with SIAE inh; inhibition, % at 9.66 µM; SIAE FP-Rh activity-based probe, fluorescence polarization; actives 13% (n = 2,300);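 active = mean inhibition of the replicates above the hit cutoff set in the primary screen, cut at about 17% in these data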;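 note: 0% = SIAE with DMSO and probe and 100% = probe without SIAE; inhibitors lower polarization as more probe stays unbound to SIAE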
* marks the source's active call; other numbers are inactive results.

How did CCOC(=O)c1ccccc1NC(=O)COC(=O)CCC(=O)c1ccc(C)cc1 do in these assays?
SIAE inh: 20*; HTRA1 inh: -11; PRMT1 FP inh: -1; TCR CD3 inh: -5; ABHD4 inh: 4; SIAE confirm: -4

What do the screens show for `Cc1ccc(C(=O)OCC(=O)NC2CCCCCC2)c(C)c1`?
SIAE inh: 122*; HTRA1 inh: -8; PRMT1 FP inh: -1; TCR CD3 inh: 5; ABHD4 inh: 4; SIAE confirm: -2

Results for CCOc1cc(/C=C(/C#N)c2nc3ccccc3[nH]2)ccc1Oc1ccc([N+](=O)[O-])cn1 ?
SIAE inh: -30; HTRA1 inh: -8; PRMT1 FP inh: -5; TCR CD3 inh: 1; ABHD4 inh: -2

Results for CC(=O)Nc1ccc(C2=NNC(=Nc3cccc(S(=O)(=O)N(C)C)c3)SC2)cc1 ?
HTRA1 inh: 1

What do the screens show for `Cc1oc2c(CN3CCCC3)c(O)ccc2c(=O)c1-c1ccc(Br)cc1`?
SIAE inh: -3; HTRA1 inh: -5; PRMT1 FP inh: 0; TCR CD3 inh: -2; ABHD4 inh: 7

How did COc1ccc(OC)c(NC(=O)C2CCN(C(=O)C3CC(=O)N(c4ccc(C)cc4)C3)CC2)c1 (stereo unspecified) do in these assays?
SIAE inh: -1; HTRA1 inh: 7; PRMT1 FP inh: 3; TCR CD3 inh: 3; ABHD4 inh: 5

Results for COc1cccc(C(NC(C)=O)c2nc(-c3cccc(C(=O)O)c3)cs2)c1 (stereo unspecified) ?
SIAE inh: 1; PRMT1 FP inh: 4; TCR CD3 inh: -3; ABHD4 inh: -6

How did CCOc1ccc(CCNC(=O)CCCn2c(=O)c3cccn3c3cccnc32)cc1OCC do in these assays?
SIAE inh: 22*; HTRA1 inh: 4; PRMT1 FP inh: 7; TCR CD3 inh: -3; ABHD4 inh: -15; SIAE confirm: -3

Results for O=C(Cn1cnc2c(oc3ccccc32)c1=O)c1ccccc1 ?
SIAE inh: 18*; HTRA1 inh: 4; PRMT1 FP inh: -1; TCR CD3 inh: 6; ABHD4 inh: -1; SIAE confirm: -3

How did Nc1nc(SCC(=O)NC2CCCCC2)n[nH]1 do in these assays?
SIAE inh: -4; HTRA1 inh: -5; PRMT1 FP inh: -1; TCR CD3 inh: -4; ABHD4 inh: 8

What do the screens show for `Cc1ccc(Nc2nc(/N=C/NO)n[nH]2)cc1C`?
SIAE inh: 26*; HTRA1 inh: 3; PRMT1 FP inh: -4; TCR CD3 inh: 6; ABHD4 inh: 3; SIAE confirm: 2

Results for COc1cc(NC2=Nc3cccc4cccc2c34)cc(OC)c1OC ?
SIAE inh: 24*; HTRA1 inh: 0; PRMT1 FP inh: -2; TCR CD3 inh: 2; ABHD4 inh: 0; SIAE confirm: 9

Results for C[C@H](CO)N1C[C@H](C)[C@@H](CN(C)C(=O)Nc2ccccc2)OCc2cn(nn2)CCCC1=O ?
SIAE inh: -8; PRMT1 FP inh: -1; TCR CD3 inh: 0; ABHD4 inh: 3

Results for C=CS(=O)(=O)N(Cc1ccccc1Br)[C@H](CO)CC(C)C ?
SIAE inh: -1; HTRA1 inh: -11; PRMT1 FP inh: 2; TCR CD3 inh: 5; ABHD4 inh: -1

Results for O=C(O)CCN1C(=O)C(=C2CCCCCC2)SC1=S ?
SIAE inh: -1; HTRA1 inh: 0; PRMT1 FP inh: 7; TCR CD3 inh: -4; ABHD4 inh: 12

Results for Fc1ccc(C2Nc3cccc4cccc(c34)N2)cc1 ?
SIAE inh: 19*; HTRA1 inh: 12; PRMT1 FP inh: 9; TCR CD3 inh: 1; ABHD4 inh: 9; SIAE confirm: 10

How did Nc1ccn([C@@H]2O[C@H](C(=O)N[C@H](Cc3ccccc3)C(=O)N3CCC(F)(F)CC3)[C@@H](O)[C@H]2O)c(=O)n1 do in these assays?
SIAE inh: 45*; PRMT1 FP inh: -2; TCR CD3 inh: 3; ABHD4 inh: 5; SIAE confirm: 53*

What do the screens show for `COC(=O)C1=C(C(C)=O)C(c2ccc(C(=O)OC)cc2)n2nnnc2N1` (stereo unspecified)?
SIAE inh: 23*; HTRA1 inh: -5; PRMT1 FP inh: 0; TCR CD3 inh: -3; ABHD4 inh: 13; SIAE confirm: -3

How did CC1(C)CC(=O)C2=C(C1)N1C(=C(C#N)C2c2ccc(Cl)cc2)N=C(N)c2ccccc21 (stereo unspecified) do in these assays?
SIAE inh: 20*; HTRA1 inh: -42; PRMT1 FP inh: 11; TCR CD3 inh: -9; ABHD4 inh: 23; SIAE confirm: 1

How did N#C/C(=C\Nc1ccccc1O)c1nc2ccccc2o1 do in these assays?
SIAE inh: 18*; HTRA1 inh: -13; PRMT1 FP inh: -2; TCR CD3 inh: 5; ABHD4 inh: 18; SIAE confirm: -10

How did Cc1cccc[n+]1C1C(c2ccc([N+](=O)[O-])cc2)C(C#N)=C(C(=C=[N-])C#N)NC1(O)C1CC1 (stereo unspecified) do in these assays?
SIAE inh: 40*; HTRA1 inh: 14; PRMT1 FP inh: 6; TCR CD3 inh: -12; ABHD4 inh: 10; SIAE confirm: 0

What do the screens show for `COc1ccc(C(=O)Nc2ccc(S(=O)(=O)N3CCCCC3)cc2)cc1`?
SIAE inh: -12; HTRA1 inh: -26; PRMT1 FP inh: -2; TCR CD3 inh: 4; ABHD4 inh: -4

Results for CC(=O)Nc1sc(N)nc1-c1ccccc1 ?
SIAE inh: 3; HTRA1 inh: 4; PRMT1 FP inh: -3; TCR CD3 inh: 3; ABHD4 inh: 0

What do the screens show for `CN(C)N1C(N)=C(C#N)C(c2ccc(F)cc2)C2=C1CCCC2=O` (stereo unspecified)?
SIAE inh: 19*; HTRA1 inh: 0; PRMT1 FP inh: -1; TCR CD3 inh: -5; ABHD4 inh: 2; SIAE confirm: 5

Results for CN(C)c1ccc(/C=N/N2C(=S)SC(C)(C)C2N(O)C(=O)Nc2ccc([N+](=O)[O-])cc2)cc1 (stereo unspecified) ?
SIAE inh: 21*; HTRA1 inh: -12; PRMT1 FP inh: 1; TCR CD3 inh: 0; ABHD4 inh: 4; SIAE confirm: 14

What do the screens show for `N#CC(=C1C=CC(=NO)C(Cl)=C1)c1ccccc1`?
SIAE inh: -18; PRMT1 FP inh: 8; TCR CD3 inh: 0; ABHD4 inh: 14

How did COc1ccc(/C=N/Nc2nc(NCc3ccco3)nc(Nc3ccc(OC)cc3)n2)cc1 do in these assays?
SIAE inh: 1; HTRA1 inh: -4; PRMT1 FP inh: -1; TCR CD3 inh: 1; ABHD4 inh: 19

How did Cc1ccc(NS(=O)(=O)c2ccc(C(=O)Nc3nncs3)cc2)cc1 do in these assays?
SIAE inh: 4; HTRA1 inh: -2; PRMT1 FP inh: 1; TCR CD3 inh: 2; ABHD4 inh: 0

What do the screens show for `Nc1ccc(N=Nc2ccccc2)cc1[N+](=O)[O-]`?
SIAE inh: 18*; HTRA1 inh: -3; PRMT1 FP inh: 1; TCR CD3 inh: -3; ABHD4 inh: 12; SIAE confirm: 3

How did COc1ccccc1NC(=S)NCc1ccc(Cl)cc1 do in these assays?
SIAE inh: 18*; HTRA1 inh: -2; PRMT1 FP inh: 0; TCR CD3 inh: 3; ABHD4 inh: 7; SIAE confirm: -1
